# Laboratory results taken from ChEMBL document CHEMBL3352009, “Glucopyranosylidene-spiro-iminothiazolidinone, a new bicyclic ring system: synthesis, derivatization, and evaluation for inhibition of glycogen phosphorylase by enzyme kinetic and crystallographic methods” (Bioorg Med Chem, 2014).
# Calls of active or inactive are those of the source. No cut-off for these calls is given here.
# Target: T1, Glycogen phosphorylase, muscle form (Oryctolagus cuniculus, UniProt P00489)
# T1 sequence (P00489 whole entry): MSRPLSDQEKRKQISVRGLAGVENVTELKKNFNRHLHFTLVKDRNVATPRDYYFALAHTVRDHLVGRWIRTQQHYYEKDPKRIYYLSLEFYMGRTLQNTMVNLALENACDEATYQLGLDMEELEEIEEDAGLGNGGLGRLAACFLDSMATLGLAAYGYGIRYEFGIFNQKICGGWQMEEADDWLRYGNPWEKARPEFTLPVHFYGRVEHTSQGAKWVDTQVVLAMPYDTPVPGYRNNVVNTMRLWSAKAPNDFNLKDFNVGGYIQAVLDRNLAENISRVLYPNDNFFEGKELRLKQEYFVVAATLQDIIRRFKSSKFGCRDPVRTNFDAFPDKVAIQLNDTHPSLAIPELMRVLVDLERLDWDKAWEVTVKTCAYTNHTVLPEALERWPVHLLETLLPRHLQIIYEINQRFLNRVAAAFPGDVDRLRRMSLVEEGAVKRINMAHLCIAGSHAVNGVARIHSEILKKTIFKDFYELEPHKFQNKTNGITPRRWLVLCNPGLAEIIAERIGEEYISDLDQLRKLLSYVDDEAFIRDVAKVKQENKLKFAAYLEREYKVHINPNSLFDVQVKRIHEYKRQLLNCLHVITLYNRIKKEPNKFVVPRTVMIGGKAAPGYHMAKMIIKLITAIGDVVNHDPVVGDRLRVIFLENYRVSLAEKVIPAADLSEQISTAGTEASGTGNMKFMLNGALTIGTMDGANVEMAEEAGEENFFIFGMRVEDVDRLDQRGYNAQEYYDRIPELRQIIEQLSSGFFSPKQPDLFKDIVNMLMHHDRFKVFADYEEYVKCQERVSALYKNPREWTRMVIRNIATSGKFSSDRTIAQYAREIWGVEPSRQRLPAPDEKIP
# Assay: Inhibition of rabbit muscle glycogen phosphorylase b at pH 6.8 assessed as inorganic phosphate release
# Outline: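 Rabbit muscle glycogen phosphorylase b; activity followed by inorganic phosphate release at pH 6.8. Inhibition constants reported as Ki, with part of the values derived from IC50 via the Cheng-Prusoff relation Ki = IC50/(1 + [S]/Km).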
row,Compound,Ki [µM]
1,O=C(/N=C1/NC(=O)[C@]2(O[C@H](CO)[C@@H](O)[C@H](O)[C@H]2O)S1)c1ccc2ccccc2c1,10
2,Cc1ccc(C(=O)/N=C2/NC(=O)[C@]3(O[C@H](CO)[C@@H](O)[C@H](O)[C@H]3O)S2)cc1,35
3,O=C(/N=C1/NC(=O)[C@]2(O[C@H](CO)[C@@H](O)[C@H](O)[C@H]2O)S1)c1ccccc1,9
4,N=C1NC(=O)[C@]2(O[C@H](CO)[C@@H](O)[C@H](O)[C@H]2O)S1,24
5,Cc1ccc(S(=O)(=O)/N=C2/NC(=O)[C@]3(O[C@H](CO)[C@@H](O)[C@H](O)[C@H]3O)S2)cc1,63

# Continued, values first:
row,Ki [µM],Compound
1,143,O=C1N/C(=N/S(=O)(=O)c2ccccc2)S[C@@]12O[C@H](CO)[C@@H](O)[C@H](O)[C@H]2O
2,153,O=C1N/C(=N/S(=O)(=O)c2ccc3ccccc3c2)S[C@@]12O[C@H](CO)[C@@H](O)[C@H](O)[C@H]2O
3,29,O=C1N/C(=N/S(=O)(=O)c2cccc3ccccc23)S[C@@]12O[C@H](CO)[C@@H](O)[C@H](O)[C@H]2O
4,15,O=C(/N=C1/NC(=O)[C@]2(O[C@H](CO)[C@@H](O)[C@H](O)[C@H]2O)S1)c1cccc2ccccc12
5,137,CC(C)(C)C(=O)/N=C1/NC(=O)[C@]2(O[C@H](CO)[C@@H](O)[C@H](O)[C@H]2O)S1

# Target: T2, Glycogen phosphorylase, muscle form (Oryctolagus cuniculus) (UniProt P00489)
# T2 sequence (whole entry): T1 sequence (P00489 whole entry)
# Assay: Inhibition of rabbit muscle glycogen phosphorylase b at pH 6.8 assessed as inorganic phosphate release at 1 mM
row,inhibition,Compound
1,48%,O=C1N2CCN=C2S[C@@]12O[C@H](CO)[C@@H](O)[C@H](O)[C@H]2O
2,inactive,O=C1N2CCCN=C2S[C@@]12O[C@H](CO)[C@@H](O)[C@H](O)[C@H]2O
